PubChem BioAssay AID623869 (Vanderbilt High Throughput Screening Facility, 2012)
Among all 2,100 compounds or so, about 75 (4%) were called active.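 How the source made its calls: active means calcium fluorescence trace judged by eye to show a response, as agonist, enhancer of the glutamate response, or inhibitor; inactive means trace judged by eye to show no response.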 Shown is part of a subset that was picked to be rich in actives.

molecular target: Metabotropic glutamate receptor 8 (Rattus norvegicus) (UniProt P70579); experiment: rat mGlu8 modulation via Gqi9 calcium signal, confirmation, counter-screen for GIRK activator project, cell-based, HEK293 rmGlu8, Gqi9 chimera, Fluo-4 calcium (AID 623869); settings: HEK293 rmGlu8/Gqi9 calcium flux, Fluo-4 fluorescence; glutamate at EC20 added after compound
Sequence (P70579 whole entry, looked up): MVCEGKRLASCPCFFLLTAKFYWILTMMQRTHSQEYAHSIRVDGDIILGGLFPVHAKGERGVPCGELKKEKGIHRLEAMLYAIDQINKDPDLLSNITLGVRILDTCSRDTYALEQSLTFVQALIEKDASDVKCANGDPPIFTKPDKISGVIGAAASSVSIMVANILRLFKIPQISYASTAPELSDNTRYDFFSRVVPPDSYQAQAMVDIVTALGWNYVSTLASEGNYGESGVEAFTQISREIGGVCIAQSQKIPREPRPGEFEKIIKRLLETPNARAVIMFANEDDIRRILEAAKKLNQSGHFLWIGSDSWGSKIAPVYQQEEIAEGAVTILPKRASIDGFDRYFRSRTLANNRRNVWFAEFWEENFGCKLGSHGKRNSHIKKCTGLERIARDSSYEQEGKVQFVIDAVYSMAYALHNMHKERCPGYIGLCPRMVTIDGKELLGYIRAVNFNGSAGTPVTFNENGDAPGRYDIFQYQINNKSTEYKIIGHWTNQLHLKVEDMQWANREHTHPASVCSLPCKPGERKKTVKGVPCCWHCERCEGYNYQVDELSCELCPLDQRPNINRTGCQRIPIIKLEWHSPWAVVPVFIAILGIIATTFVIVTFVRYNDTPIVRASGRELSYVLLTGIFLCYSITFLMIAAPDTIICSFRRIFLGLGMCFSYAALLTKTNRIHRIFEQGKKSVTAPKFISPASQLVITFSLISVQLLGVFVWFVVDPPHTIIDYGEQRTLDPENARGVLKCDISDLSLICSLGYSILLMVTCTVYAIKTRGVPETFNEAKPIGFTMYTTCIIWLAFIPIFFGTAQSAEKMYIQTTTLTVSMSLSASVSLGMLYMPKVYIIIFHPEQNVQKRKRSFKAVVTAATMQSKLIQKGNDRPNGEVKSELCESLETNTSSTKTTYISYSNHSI
Outline: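 Material: rat mGlu8 HEK-293 cells with transient Gqi9. Medium: HEPES-buffered HBSS, pH 7.4. Compound: one dose, 20 µM addition solution, 0.2% DMSO. Schedule: compound 4 min before glutamate, then 2 min recording. Technique: Fluo-4 calcium fluorescence sampled at 1 Hz.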

Row | SMILES | outcome
1 | O=C(O)c1ccccc1C(=O)Nc1ccc(-c2csc(-c3ccccc3)n2)cc1 | active; 1
2 | COc1ccccc1C(=O)NC(=S)NNC(=O)c1sc2ccccc2c1Cl | inactive; 3
3 | CC(C)NC(=S)NC(=O)c1ccc(Cl)cc1Cl | inactive; 0
4 | Cc1cccc(N=C2NC(=O)/C(=C/C=C/c3ccco3)S2)c1C | inactive; 0
5 | CCOC(=O)Cc1csc(NC(=S)NC(=O)c2ccccc2C)n1 | inactive; 0
6 | Cc1ccccc1C(=O)NNC(=S)NC(=O)COc1ccccc1 | active; 1
7 | O=S(=O)(Nc1nc(-c2sccc2Cl)cs1)c1cc(Cl)ccc1Cl | active; -1
8 | O=c1c2cc(Cl)ccc2[nH]c(=S)n1Cc1ccco1 | inactive; 0
9 | Cc1ccc(C)c(OCC(=O)Nc2nc3ccc([N+](=O)[O-])cc3s2)c1C | inactive; 0
10 | Cc1cccc(C(=O)NC(=S)NNC(=O)c2ccccc2Cl)c1 | active; 1
11 | O=C(COc1ccccc1)NNC(=S)NC(=O)c1ccc(Cl)cc1Cl | active; 1
12 | C/C(=N\NC(=O)c1cccc(F)c1)c1ccc(Br)s1 | active; 1
13 | COc1ccc(-c2nnc(CSc3nc4ccccc4c(=O)n3C)o2)cc1OC | active; 2
14 | O=C(Nc1nnc(-c2ccccc2Cl)o1)c1ccc(S(=O)(=O)N2CCCCCC2)cc1 | inactive; 3
15 | COc1ccc(N2CCCn3c2nc2c3c(=O)n(Cc3ccccc3F)c(=O)n2C)c(OC)c1 | inactive; 0
16 | CCOc1ccc(-c2nc(-c3cccnc3)no2)cc1OCC | active; 2
17 | COc1ccc(-c2nnc(NC(=O)c3ccc(F)cc3)o2)cc1 | inactive; 0
18 | CC(C)CNC(=S)NC(=O)c1ccc(Cl)cc1Cl | inactive; 0
19 | Cc1ccc(C(=O)NNC(=S)NC(=O)c2ccc(Cl)cc2)cc1 | inactive; 4
20 | COC(=O)c1ccc(NS(=O)(=O)c2ccc(SC)cc2)cc1 | inactive; 0
21 | CN(C(=O)CSC1=Nc2ccccc2C2=NC(c3ccccc3)C(=O)N12)C1CCCCC1 (stereo not drawn) | inactive; 0
22 | COC(=O)C(C)N(C(=O)c1cccc2ccccc12)c1c(C)cccc1C (stereo not drawn) | inactive; 0

Row | SMILES | outcome
23 | COC(=O)c1sc(NC(=S)NC(=O)c2ccccc2Cl)nc1C | inactive; 0
24 | COC(=O)C1=NN(C(=O)c2ccc(Cl)cc2)C(O)(c2ccccc2)C1 (stereo not drawn) | inactive; 4
25 | O=C1NC(=S)S/C1=C\c1ccc(SCc2ccccc2)o1 | inactive; 0
26 | O=C(c1cc2nc(-c3ccccc3)cc(-c3ccccc3)n2n1)N1CCN(C(=O)c2ccco2)CC1 | inactive; 0
27 | CCCCNC(=S)NC(=O)c1ccc([N+](=O)[O-])cc1 | inactive; 0
28 | O=C(N/N=C\c1ccc(Cl)s1)c1cccs1 | inactive; 0
29 | COc1ccc(N2CCN(c3nc4c(c(=O)n(C)c(=O)n4C)n3Cc3ccccc3)CC2)cc1 | inactive; 0
30 | COc1ccc(CN(CCC#N)C(=S)NC(=O)c2ccccc2)cc1 | inactive; 0
31 | O=C(NC(=S)Nc1ccccn1)c1ccco1 | inactive; 0
32 | CCCn1c(=O)c2ccccc2n2c(SCc3nc4ccccc4s3)nnc12 | inactive; 0
33 | Cc1cccc(NC(=S)NNC(=O)c2sccc2C)c1 | inactive; 0
34 | COc1ccccc1C(=O)N1c2ccccc2Sc2ccccc21 | inactive; 0
35 | CCOC(=O)c1ccc(NC(=S)NC(=O)COc2ccccc2)cc1 | inactive; 0
36 | CC(=O)c1cccc(NC(=S)NC(=O)c2cccc(C)c2)c1 | inactive; 0
37 | CCOC(=O)c1c(NC(=S)NC)sc2c1CC(C)(C)SC2 | inactive; 0
38 | CC(C)(C)NC(=O)C(c1ccncc1)N(C(=O)c1csnn1)c1ccccc1 (stereo not drawn) | active; -1
39 | Cc1sc2ncnc(SCc3ccco3)c2c1C | inactive; 0
40 | CCc1nc(SCC(=O)N2CC(=O)Nc3ccccc32)c2c(C)c(C)sc2n1 | inactive; 0
41 | C=CCn1c(=S)[nH]c2sc3c(c2c1=O)CCC3 | inactive; 0
42 | Cc1ccc(-c2csc3ncnc(N4CCN(C(=O)c5ccccc5)CC4)c23)cc1 | inactive; 0
43 | CC(Oc1ccc(Cl)cc1)C(=O)NNC(=S)NC(=O)c1ccco1 (stereo not drawn) | active; 1
44 | O=C1NC(=S)SC1=C1CCCCCC1 | inactive; 0

Row | SMILES | outcome
45 | Cc1ccccc1C(=O)Nc1nc(=S)ss1 | active; 1
46 | COc1ccc(NC(=O)C(=O)NNC(=O)c2cccs2)c(OC)c1 | inactive; 0
47 | O=C1NC(=S)/C(=C\c2ccc(-c3ccccc3Cl)o2)S1 | inactive; 3
48 | O=C(Nc1nnc(-c2ccc3c(c2)CCCC3)o1)c1ccccc1 | inactive; 4
49 | COc1ccc(-c2cc(C(F)(F)F)c3c(n2)sc2c(O)cc(=O)[nH]c23)c(OC)c1 | active; 2
50 | COc1cc(/C=C2\S/C(=N/S(=O)(=O)c3ccc(C)cc3)NC2=O)c([N+](=O)[O-])cc1OC | active; 2
51 | C=CCN(CC=C)C(=S)NC(=O)c1ccc(C)c(Br)c1 | inactive; 0
52 | CCCN1C(=O)/C(=C/c2ccc(C)s2)NC1=S | inactive; 0
53 | C=CCCCCCCCCc1nc(=S)[nH][nH]1 | inactive; 0
54 | Cc1cccc(N2C(=O)CS/C2=N\NC(=O)c2ccc(Cl)cc2)c1C | active; 2
55 | O=S(=O)(c1ccc(-c2nnc(SCc3nnc(-c4ccccc4)o3)o2)cc1)N1CCCC1 | inactive; 0
56 | O=c1c(-c2ccccc2)nc(-c2ccccc2)cn1O | inactive; 0
57 | COCCNC(=O)CCCCCn1c(=S)[nH]c2ccccc2c1=O | inactive; 0
58 | O=C(NC(=S)N(Cc1ccccc1)Cc1ccccc1)c1ccccc1F | inactive; 0
59 | Cc1cccc(C(=O)NC(=S)NNC(=O)c2ccc(Cl)cc2)c1 | active; 1
60 | O=C(NC(=S)Nc1ccccc1N1CCOCC1)c1ccco1 | inactive; 0
61 | CCOC(=O)c1c2n(c3c(NCc4ccccc4)ncnc13)CCCC2 | inactive; 0
62 | O=C(NC(=S)N1CCN(c2ccc([N+](=O)[O-])cc2)CC1)c1ccc(F)cc1 | inactive; 0
63 | CCOc1ccc2nc(/N=C/c3c(C)[nH]n(-c4ccccc4)c3=O)sc2c1 | inactive; 0
64 | Cc1cccc(C(=O)NNC(=O)C(=O)NC(C)(C)C)c1 | inactive; 0
65 | CCCN(CCC)C(=S)NC(=O)c1ccc(Cl)cc1Cl | inactive; 0
66 | C=CCNC(=S)Nc1sc2c(c1C(=O)OCC)CC(C)(CC)OC2 (stereo not drawn) | inactive; 0

Row | SMILES | outcome
67 | CSc1ccccc1NC(=O)Nc1ccc(Cl)cc1 | inactive; 0
68 | Cc1cc(NC(=O)c2c(F)cccc2Cl)n(-c2nc3ccccc3[nH]2)n1 | inactive; 0
69 | CCCc1ccc(C(=O)N2CCN(c3ccccc3OCC)CC2)cc1 | inactive; 0
70 | O=c1c2ccccc2[nH]c(=S)n1CCCN1CCN(C2CCCCC2)CC1 | inactive; 0
71 | CCC1CCCCN1C(=S)NC(=O)c1ccc([N+](=O)[O-])cc1 (stereo not drawn) | inactive; 0
72 | CC(C)COn1c(=S)[nH]c2ccccc2c1=O | inactive; 0
73 | O=C(c1ccco1)N1CCN(C(=O)c2cnn3c2NC(c2cccs2)CC3C(F)(F)F)CC1 (stereo not drawn) | inactive; 0
74 | O=C(NC(=S)Nc1nc2c(s1)CCCC2)c1ccccc1 | inactive; 0
75 | COC(=O)C1=NN(C(=O)c2ccc(C)cc2)C(O)(c2ccc(Cl)cc2)C1 (stereo not drawn) | inactive; 4
76 | S=c1[nH]nc(-c2ccccn2)n1/N=C/c1ccc(Br)s1 | inactive; 0
77 | CC(Oc1ccc2ccccc2c1)C(=O)NNC(=S)NC(=O)c1ccco1 (stereo not drawn) | inactive; 4
78 | Cc1cccc(OCC(=O)Nc2ccccc2N2CCN(C(=O)C(C)C)CC2)c1C | inactive; 0
79 | CC12CCC(C(=O)N(CSC(=S)N/N=C\c3ccccc3)C1=O)C2(C)C (stereo not drawn) | inactive; 0
80 | O=c1c2cc(Br)ccc2nc(-c2cccc(C(F)(F)F)c2)n1O | active; 1
81 | CC1Cc2ccccc2N1C(=S)NC(=O)c1ccc(Cl)cc1Cl (stereo not drawn) | inactive; 0
82 | O=C(NC(=S)Nc1ccccc1Cl)c1csnn1 | inactive; 0
83 | Brc1ccccc1-c1nnc2sc(-c3ccc4c(c3)OCCO4)nn12 | inactive; 0
84 | COc1ccc(C)cc1NC(=O)C(=O)NNC(=O)c1ccco1 | inactive; 0
85 | O=C1c2ccccc2NC(c2ccc(-c3cccc(Cl)c3)o2)N1O (stereo not drawn) | inactive; 0
86 | O=C(NC(=S)N1CCN(c2ccc(Cl)cc2[N+](=O)[O-])CC1)c1cccs1 | inactive; 0
87 | O=C(N/C(=N\O)c1ccccc1)Nc1ccc(Cl)cc1 | active; 2
88 | Cc1ccc(C(=O)N/N=C(/CC(=O)c2cccs2)C(F)(F)F)cc1 | active; -1

Row | SMILES | outcome
89 | C=CCNC(=S)Nc1sc2c(c1C(=O)OCC)CC(C(C)C)OC2 (stereo not drawn) | inactive; 0
90 | CC(C)CNC(=S)NC(=O)c1ccccc1Cl | inactive; 0
91 | Cc1ccccc1C(=O)NNC(=S)NC(=O)c1ccccc1 | active; 1
92 | COC(=O)c1ccc(-n2c(C)cc(C(=O)CSc3ccc(NC(C)=O)cc3)c2C)cc1 | active; 2
93 | c1csc(CCNc2ncnc3sc4c(c23)CCC4)c1 | inactive; 0
94 | COc1ccc(CCNC(=O)CSc2nnc(-c3ccc(F)cc3)c3ccccc23)cc1OC | inactive; 0
95 | Cc1cc(C(=O)CSc2n[nH]c(N)n2)c(C)n1-c1cc(F)ccc1F | inactive; 0
96 | Cc1ccc(C)c(NC(=S)NNC(=O)c2csc(C(C)C)c2)c1 | inactive; 0
97 | O=C1CN(C(=O)CSc2nc3cc(Cl)ccc3c(=O)n2Cc2ccccc2)c2ccccc2N1 | inactive; 0
98 | O=C(NNC(=O)c1cccs1)Nc1cccc(Cl)c1 | inactive; 0
99 | Cc1ccc(C(=O)CC(=O)c2cc(Cl)ccc2O)cc1 | inactive; 0
100 | CCn1c(SCC(N)=O)nc2sc3c(c2c1=O)CCCC3 | inactive; 0
101 | COc1ccc(C(=O)NC(=S)N(Cc2ccccc2)Cc2ccccc2)cc1 | inactive; 0
102 | COC(=O)c1ccc(NC(=S)NC(=O)c2c(Cl)cnn2C)cc1 | inactive; 0
103 | S=c1[nH]cnc2scc(-c3ccccc3)c12 | inactive; 0
104 | CC(C)(C)C(=O)NC(=S)NNC(=O)c1sc2ccccc2c1Cl | active; 1
105 | CCOC(=O)c1ccccc1NC(=O)CSc1nnc(COc2ccccc2C)n1C | inactive; 0
106 | Cc1cccc(C(=O)CC(=O)c2cc(Cl)ccc2O)c1 | inactive; 0
107 | O=C(N/N=C(\c1ccccc1)c1cccnc1)C(O)(c1ccccc1)c1ccccc1 | inactive; 0
108 | CCOc1cc(-c2noc(-c3cccnc3)n2)ccc1OC | inactive; 0
